Converted amounts (≈) assume the structure as drawn.
Assays:
[1] = system: Rattus norvegicus; test: Antiinflammatory activity in Lewis rat assessed as suppression of Mycobacterium tuberculosis adjuvant-induced paw edema at 1 mg/kg, po administered QD from days 15 to 24 post adjuvant-challenge measured on day 25 relative to vehicle-treated control; format: functional
Outline: (§1)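 Female Lewis rats, 7 weeks old; arthritis induced on day 0 by 0.5 mg M. tuberculosis in 50 μL liquid paraffin injected into right hind footpad. Randomized on day 15 (n ≥ 5) by left hind paw volume increase and body weight; drug suspended in 0.5% methylcellulose given orally once daily days 15–24. Left hind paw volume measured day 25 by water displacement plethysmometry; edema expressed as percentage of control.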

[2] = (§2) Oral bioavailability in Sprague-Dawley rat at 1 mg/kg; format: ADME, organism-based; conditions: Sprague-Dawley, in vivo
Outline: (§3)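 Sprague-Dawley rats given 1 mg/kg iv and po, compound dissolved in PEG400. Plasma obtained by centrifugation of collected blood, drug levels quantified by LC/MS/MS. Values are mean ± SD of n = 3.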

[3] = (§4) AUC in Sprague-Dawley rat at 1 mg/kg, po; format: ADME, organism-based, Plasma; parameters: dose 1 mg/kg, route oral; conditions: Sprague-Dawley, plasma; outline: as §3
[4] = Half life in Sprague-Dawley rat at 1 mg/kg, iv; format: ADME, organism-based; parameters: dose 1 mg/kg, route intravenous; conditions: in vivo; outline: as §3
[5] = Volume of distribution at steady state in Sprague-Dawley rat at 1 mg/kg, iv; format: ADME, organism-based; parameters: dose 1 mg/kg, route intravenous; conditions: in vivo, read-out: Vdss; outline: as §3
[6] = Permeability of the compound by PAMPA assay at pH 6.5; format: ADME; conditions: read-out: permeability
Outline: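 PAMPA with pION membrane lipid, donor buffer pH 6.5, n = 2.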

[7] = Total clearance in Sprague-Dawley rat at 1 mg/kg, iv; format: ADME, organism-based; parameters: dose 1 mg/kg, route intravenous; conditions: in vivo; outline: as §3
[8] = system: THP-1; test: Antiinflammatory activity in human THP1 cells assessed as inhibition of LPS-induced TNFalpha production after 20 hrs; format: functional, cell-based; conditions: THP-1, 20 h
Outline: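 THP-1 human monocytic cells kept in RPMI 1640 with 10% FBS, penicillin and streptomycin at 37 °C, 5% CO2. Cells (1 × 10^5/well) stimulated with LPS (10 μg/mL final, E. coli 055:B5) with compound or 0.1% DMSO vehicle for 20 h at 37 °C. Supernatant TNF-α compared with DMSO control. IC50 given as mean of triplicate experiments.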

[9] = system: Rattus norvegicus; test: Antiinflammatory activity in rat assessed as inhibition of LPS-induced TNFalpha production at 1 mg/kg, po administered 4 hrs prior to LPS-challenge measured after 1 to 1.5 hrs by ELISA relative to vehicle-treated control; format: functional
Outline: (§5)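 Rats dosed orally with compound suspended in 0.5% methylcellulose/0.1% Tween-80, 4 h before LPS (10 μg/animal, ip). At 1.0 or 1.5 h after LPS, retro-orbital blood collected into heparin under anesthesia. Plasma diluted one-fifth and assayed by rat TNF-α ELISA. Percent inhibition taken relative to vehicle group (n = 3−4).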

[10] = Intrinsic clearance in rat liver microsomes in presence of NADPH; format: ADME, Microsome; conditions: read-out: CLH
Outline: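 Incubation with rat liver microsomes in the presence of an NADPH-generating system, n = 2.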

[11] = system: Rattus norvegicus; test: Antiinflammatory activity in rat assessed as inhibition of LPS-induced TNFalpha production at 3.2 mg/kg, po administered 4 hrs prior to LPS-challenge measured after 1 to 1.5 hrs by ELISA relative to vehicle-treated control; format: functional; outline: as §5
[12] = Half life in rat liver homogenate; format: ADME, tissue-based
[13] = system: Rattus norvegicus; test: as §2; format: ADME, organism-based; conditions: in vivo; outline: as §3
[14] = system: Rattus norvegicus; test: as §4; format: ADME, organism-based, Plasma; parameters: dose 1 mg/kg, route oral; conditions: in vivo; outline: as §3
[15] = system: Rattus norvegicus; test: Antiinflammatory activity in po dosed Lewis rat assessed as suppression of Mycobacterium tuberculosis adjuvant-induced paw edema administered QD from days 15 to 24 post adjuvant-challenge measured on day 25 relative to vehicle-treated control; format: functional; conditions: 600 h; outline: as §1
[16] = system: Rattus norvegicus; test: Antiinflammatory activity in po dosed rat assessed as inhibition of LPS-induced TNFalpha production administered 4 hrs prior to LPS-challenge measured after 1 to 1.5 hrs by ELISA relative to vehicle-treated control; format: functional; outline: as §5
[17] = Solubility of the compound at pH 6.8; format: physicochemical; conditions: buffer
[18] = biological target: Voltage-gated inwardly rectifying potassium channel KCNH2 (Homo sapiens, UniProt Q12809); test: Inhibition of human ERG by Rb ion flux assay
Chain of Voltage-gated inwardly rectifying potassium channel KCNH2 (Q12809 whole entry): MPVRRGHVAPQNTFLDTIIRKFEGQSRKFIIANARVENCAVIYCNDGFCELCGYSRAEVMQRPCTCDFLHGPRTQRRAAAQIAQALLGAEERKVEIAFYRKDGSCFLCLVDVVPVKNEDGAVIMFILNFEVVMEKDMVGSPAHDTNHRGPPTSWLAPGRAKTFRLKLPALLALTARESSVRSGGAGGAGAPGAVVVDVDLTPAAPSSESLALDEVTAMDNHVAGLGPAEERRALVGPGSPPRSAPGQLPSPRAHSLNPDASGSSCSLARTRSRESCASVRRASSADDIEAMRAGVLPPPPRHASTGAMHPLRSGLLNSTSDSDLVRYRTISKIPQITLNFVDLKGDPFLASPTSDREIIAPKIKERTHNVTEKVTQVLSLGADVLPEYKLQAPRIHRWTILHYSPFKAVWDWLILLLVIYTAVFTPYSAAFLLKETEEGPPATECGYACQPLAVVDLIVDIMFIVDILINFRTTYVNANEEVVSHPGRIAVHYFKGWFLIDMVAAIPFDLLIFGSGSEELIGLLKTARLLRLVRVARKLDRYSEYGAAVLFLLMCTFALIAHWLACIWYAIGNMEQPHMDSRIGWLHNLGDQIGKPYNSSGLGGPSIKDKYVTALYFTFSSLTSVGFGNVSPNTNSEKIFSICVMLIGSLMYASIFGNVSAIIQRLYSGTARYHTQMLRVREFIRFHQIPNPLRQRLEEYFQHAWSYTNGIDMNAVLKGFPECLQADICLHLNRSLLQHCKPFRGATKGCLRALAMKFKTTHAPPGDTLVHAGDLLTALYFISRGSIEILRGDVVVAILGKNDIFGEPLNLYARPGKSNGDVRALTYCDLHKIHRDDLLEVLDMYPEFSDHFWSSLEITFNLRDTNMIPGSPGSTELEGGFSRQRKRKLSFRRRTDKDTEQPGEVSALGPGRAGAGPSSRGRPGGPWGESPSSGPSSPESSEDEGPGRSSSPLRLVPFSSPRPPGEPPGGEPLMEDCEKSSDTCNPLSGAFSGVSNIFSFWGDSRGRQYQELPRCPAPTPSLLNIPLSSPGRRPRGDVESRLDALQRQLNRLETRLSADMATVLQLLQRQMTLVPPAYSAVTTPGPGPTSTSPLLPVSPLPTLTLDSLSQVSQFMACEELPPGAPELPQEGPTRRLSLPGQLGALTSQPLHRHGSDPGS

[19] = biological target: Cytochrome P450 2C9 (Homo sapiens, UniProt P11712); test: Inhibition of CYP2C9; format: ADME
Chain of Cytochrome P450 2C9 (P11712 whole entry): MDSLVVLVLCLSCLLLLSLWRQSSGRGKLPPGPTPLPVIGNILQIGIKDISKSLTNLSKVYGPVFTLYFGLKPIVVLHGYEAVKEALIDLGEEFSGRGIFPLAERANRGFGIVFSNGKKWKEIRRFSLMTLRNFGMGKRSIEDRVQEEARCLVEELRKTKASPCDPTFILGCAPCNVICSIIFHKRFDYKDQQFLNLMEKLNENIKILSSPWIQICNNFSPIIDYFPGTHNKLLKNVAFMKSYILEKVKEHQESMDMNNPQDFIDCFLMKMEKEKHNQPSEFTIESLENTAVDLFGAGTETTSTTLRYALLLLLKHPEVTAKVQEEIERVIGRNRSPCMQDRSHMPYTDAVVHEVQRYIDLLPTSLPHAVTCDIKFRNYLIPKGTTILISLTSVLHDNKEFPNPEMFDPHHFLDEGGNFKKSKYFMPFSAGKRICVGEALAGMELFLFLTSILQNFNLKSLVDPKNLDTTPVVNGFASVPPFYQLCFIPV

[20] = biological target: Cytochrome P450 2D6 (Homo sapiens, UniProt P10635); test: Inhibition of CYP2D6; format: ADME
Chain of Cytochrome P450 2D6 (P10635 whole entry): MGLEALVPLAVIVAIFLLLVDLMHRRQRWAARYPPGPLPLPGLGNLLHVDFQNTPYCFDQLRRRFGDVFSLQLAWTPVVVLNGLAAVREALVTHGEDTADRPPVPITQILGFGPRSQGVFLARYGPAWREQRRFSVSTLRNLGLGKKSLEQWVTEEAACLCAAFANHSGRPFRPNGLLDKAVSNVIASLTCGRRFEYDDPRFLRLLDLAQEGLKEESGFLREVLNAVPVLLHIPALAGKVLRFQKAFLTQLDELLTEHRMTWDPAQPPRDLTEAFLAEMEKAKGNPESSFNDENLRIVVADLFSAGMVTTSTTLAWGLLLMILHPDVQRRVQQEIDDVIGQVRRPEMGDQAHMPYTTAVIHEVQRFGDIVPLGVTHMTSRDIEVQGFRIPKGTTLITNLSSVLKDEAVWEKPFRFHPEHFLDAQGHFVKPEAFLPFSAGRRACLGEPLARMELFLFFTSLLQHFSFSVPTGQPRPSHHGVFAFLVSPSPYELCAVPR

[21] = biological target: Cytochrome P450 2C19 (Homo sapiens, UniProt P33261); test: Inhibition of CYP2C19; format: ADME
Chain of Cytochrome P450 2C19 (P33261 whole entry): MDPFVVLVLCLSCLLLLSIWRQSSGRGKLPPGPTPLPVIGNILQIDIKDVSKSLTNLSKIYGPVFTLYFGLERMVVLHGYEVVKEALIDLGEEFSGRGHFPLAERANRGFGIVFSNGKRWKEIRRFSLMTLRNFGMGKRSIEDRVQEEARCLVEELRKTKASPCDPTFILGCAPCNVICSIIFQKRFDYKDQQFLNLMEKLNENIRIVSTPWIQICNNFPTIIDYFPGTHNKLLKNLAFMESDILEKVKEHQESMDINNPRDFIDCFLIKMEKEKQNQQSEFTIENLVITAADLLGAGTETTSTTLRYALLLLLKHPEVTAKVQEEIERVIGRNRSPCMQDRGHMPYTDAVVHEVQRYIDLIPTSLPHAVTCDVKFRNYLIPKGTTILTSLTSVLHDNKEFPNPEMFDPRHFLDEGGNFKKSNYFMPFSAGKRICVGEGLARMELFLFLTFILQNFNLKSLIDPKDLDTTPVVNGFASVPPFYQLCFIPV

[22] = biological target: T1, Cytochrome P450 1A2 (Homo sapiens, UniProt P05177); test: Inhibition of CYP1A2; format: ADME
T1 sequence (P05177 whole entry): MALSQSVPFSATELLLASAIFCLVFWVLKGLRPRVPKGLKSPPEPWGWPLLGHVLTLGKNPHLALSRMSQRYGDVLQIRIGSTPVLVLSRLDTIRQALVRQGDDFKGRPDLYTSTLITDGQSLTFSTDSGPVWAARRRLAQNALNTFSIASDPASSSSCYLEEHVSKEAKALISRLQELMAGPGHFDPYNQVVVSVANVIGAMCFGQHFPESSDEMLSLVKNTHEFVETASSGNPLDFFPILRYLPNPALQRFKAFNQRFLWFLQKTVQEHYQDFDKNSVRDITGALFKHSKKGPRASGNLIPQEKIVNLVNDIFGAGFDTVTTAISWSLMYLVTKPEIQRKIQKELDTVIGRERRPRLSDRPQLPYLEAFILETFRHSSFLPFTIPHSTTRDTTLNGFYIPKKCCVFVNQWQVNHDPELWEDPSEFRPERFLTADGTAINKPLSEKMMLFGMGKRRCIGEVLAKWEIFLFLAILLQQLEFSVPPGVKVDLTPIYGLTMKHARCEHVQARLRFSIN

[23] = biological target: Mitogen-activated protein kinase 9 (Homo sapiens, UniProt P45984); test: Inhibition of human recombinant JNK2alpha2-mediated ATF-2 phosphorylation after 30 mins by immunoblotting method
Chain of Mitogen-activated protein kinase 9 (P45984 whole entry): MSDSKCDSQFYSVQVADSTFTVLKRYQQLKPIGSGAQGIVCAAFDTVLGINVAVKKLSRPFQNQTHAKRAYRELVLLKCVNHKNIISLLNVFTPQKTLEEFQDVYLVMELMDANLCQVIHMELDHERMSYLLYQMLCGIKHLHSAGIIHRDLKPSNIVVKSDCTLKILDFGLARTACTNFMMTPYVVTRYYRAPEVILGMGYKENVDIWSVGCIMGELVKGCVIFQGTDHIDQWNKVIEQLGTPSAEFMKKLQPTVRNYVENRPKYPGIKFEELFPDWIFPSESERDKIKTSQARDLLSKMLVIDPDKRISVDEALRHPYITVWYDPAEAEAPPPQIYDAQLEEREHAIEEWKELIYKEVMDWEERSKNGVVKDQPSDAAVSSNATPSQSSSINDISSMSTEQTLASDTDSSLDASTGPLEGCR

[24] = biological target: Mitogen-activated protein kinase 11 (Homo sapiens, UniProt Q15759); test: Inhibition of human MAPK p38beta by Z'-LYTE assay
Chain of Mitogen-activated protein kinase 11 (Q15759 whole entry): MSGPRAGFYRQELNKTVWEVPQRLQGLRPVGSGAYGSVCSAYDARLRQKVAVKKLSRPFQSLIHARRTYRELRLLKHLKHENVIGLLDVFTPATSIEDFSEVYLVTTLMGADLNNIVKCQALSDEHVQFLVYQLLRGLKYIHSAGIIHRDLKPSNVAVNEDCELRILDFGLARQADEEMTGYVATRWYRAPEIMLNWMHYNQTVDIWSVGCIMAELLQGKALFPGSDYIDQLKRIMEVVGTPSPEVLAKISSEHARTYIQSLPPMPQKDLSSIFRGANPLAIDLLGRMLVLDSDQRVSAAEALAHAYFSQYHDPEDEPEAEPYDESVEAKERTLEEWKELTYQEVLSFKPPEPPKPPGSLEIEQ
Outline: (§6)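 Human p38α or p38β kinase activity measured by Z′-Lyte kinase assay system.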

[25] = biological target: Mitogen-activated protein kinase 14 (Homo sapiens, UniProt Q16539); test: Inhibition of human MAPK p38alpha by Z'-LYTE assay; outline: as §6
Chain of Mitogen-activated protein kinase 14 (Q16539 whole entry, looked up): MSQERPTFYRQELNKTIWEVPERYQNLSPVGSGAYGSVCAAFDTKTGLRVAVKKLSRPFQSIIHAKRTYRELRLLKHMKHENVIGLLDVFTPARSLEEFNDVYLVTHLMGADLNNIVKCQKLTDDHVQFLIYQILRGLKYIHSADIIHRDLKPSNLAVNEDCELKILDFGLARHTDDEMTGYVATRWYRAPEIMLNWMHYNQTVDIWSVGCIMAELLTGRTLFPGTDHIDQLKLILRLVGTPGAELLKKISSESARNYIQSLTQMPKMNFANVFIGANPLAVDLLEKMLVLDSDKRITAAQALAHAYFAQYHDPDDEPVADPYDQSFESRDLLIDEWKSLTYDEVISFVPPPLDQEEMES

SMILES | Activity [1] | half-life [4] | Vd [5] | Papp [6] | IC50 [8] | inhibition in vivo at 1 mg/kg [9] | also measured
Cc1ccccc1-n1nc(-c2c(-c3ccc(F)cc3)nn3c2N[C@H](CO)CC3)ccc1=O | 62.3% | 5.95 h | 0.98 L/kg | 22 ×10⁻⁶ cm/s | 0.37 nM | 98% | bioavailability [2]: 100%; AUC [3]: 4500 ng·h/mL; clearance [7]: 3.8 mL/min/kg
Cc1ccccc1-n1nc(-c2c(-c3ccc(F)cc3)nn3cc(CO)cnc23)ccc1=O | – | – | – | – | 23 nM | 11% | –
O=c1ccc(-c2c(-c3ccccc3)nn3ccccc23)nn1CC1(O)CCCCC1 | – | – | – | – | 14 nM | – | CLint scaled [10]: 195 mL/min/kg; inhibition in vivo at 3.2 mg/kg [11]: 43%
CNc1c(-c2ccc(=O)n(-c3ccccc3C)n2)c(-c2ccc(F)cc2)nn1C | 37% | 0.66 h | 0.65 L/kg | 30 ×10⁻⁶ cm/s | 6 nM | 86% | bioavailability [2]: 28.6%; AUC [3]: 235 ng·h/mL; clearance [7]: 20.6 mL/min/kg; half-life [12]: 0.66 h; CLint scaled [10]: 213 mL/min/kg
Cc1ccccc1-n1nc(-c2c(-c3ccc(F)cc3)nn3c2OCCC3)ccc1=O | – | – | – | – | 10 nM | 33% | –
Cc1ccccc1-n1nc(-c2c(-c3ccc(F)cc3)nn3c2NC[C@H](CO)C3)ccc1=O | 59.7% | 3.82 h | 1.11 L/kg | – | 0.95 nM | 92% | F [13]: 103.6%; AUC [14]: 1217 ng·h/mL
Cc1ccccc1-n1nc(-c2c(-c3ccc(F)cc3)nn3c2NCC3)ccc1=O | – | – | – | – | 106 nM | – | –
Cc1ccccc1-n1nc(-c2c(-c3ccc(F)cc3)nn3c2N[C@@H](CO)CC3)ccc1=O | – | – | – | 23 ×10⁻⁶ cm/s | 0.46 nM | 98% | –
Cc1ccccc1-n1nc(-c2c(-c3ccc(F)cc3)nn3c2NC[C@@H](O)C3)ccc1=O | 61.4% | 3.89 h | 1.23 L/kg | 16 ×10⁻⁶ cm/s | 0.85 nM | 94% | F [13]: 67.7%; AUC [14]: 763 ng·h/mL
Cc1ccc(-n2nc(C(C)(C)C)cc2NC(=O)Nc2ccc(OCCN3CCOCC3)c3ccccc23)cc1 [DORAMAPIMOD] | – | – | – | – | – | – | ED30 [15]: 5.8 mg/kg; ED50 [16]: 2.6 mg/kg
Cc1ccccc1-n1nc(-c2c(-c3ccc(F)cc3)nn3c2NCC(CN2CCN(C)CC2)C3)ccc1=O (centres undefined) | – | – | – | 21 ×10⁻⁶ cm/s | 1.1 nM | 88% | –
Cc1ccccc1-n1nc(-c2c(-c3ccc(F)cc3)nn3c2NC[C@H](O)C3)ccc1=O | 51% | 9.01 h | 4.21 L/kg | 17 ×10⁻⁶ cm/s | 1.8 nM | 89% | F [13]: 81%; AUC [14]: 457 ng·h/mL
Cc1ccccc1-n1nc(-c2c(-c3ccc(F)cc3)nn3c2NCCC3)ccc1=O | – | – | – | 30 ×10⁻⁶ cm/s | 1 nM | 93% | CLint scaled [10]: 94 mL/min/kg
O=c1ncn2nc(Sc3ccc(F)cc3F)ccc2c1-c1c(Cl)cccc1Cl [NEFLAMAPIMOD] | – | – | – | – | – | – | ED30 [15]: 92 mg/kg; ED50 [16]: 39.9 mg/kg
Cc1ccccc1-n1nc(-c2c(-c3ccc(F)cc3)nn3c2NC[C@@H](CO)C3)ccc1=O [AS1940477] | 71.3% | 5.15 h | 0.77 L/kg | 19.7 ×10⁻⁶ cm/s | 0.6 nM | 92% | solubility [17]: 42 µg/mL (≈ 97.3 µM); IC50 [18]: > 100000 nM; IC50 [19]: 19000 nM; IC50 [20]: > 50000 nM; IC50 [21]: > 50000 nM; IC50 [22]: > 50000 nM; IC50 [23]: > 10000 nM; IC50 [24]: 36 nM; IC50 [25]: 11 nM; ED30 [15]: 0.15 mg/kg; ED50 [16]: 0.05 mg/kg; F [13]: 61.8%; AUC [14]: 1518 ng·h/mL

From ChEMBL document CHEMBL2169749 (J Med Chem, 2012)
